Laboratory results from publication PMC11078286 (Therapeutic Drug Monitoring, 2024).

Assays:
Long-term stability [1] = type: in vitro ADME, human; conditions: DBS, Long-term (−80 degrees) for 30 d, n = 6
[2] = ref Rood et al, 30; cited from earlier work
Freeze–thaw stability [3] = type: in vitro ADME, human; conditions: DBS, 3 F/T cycles, n = 6
How it was run: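 QC samples were kept 8 hours at RT, then put through 3 freeze–thaw cycles: thaw 2 hours at RT, refreeze at −80°C for at least 12 hours. Plasma (20 µL) with I.S. was protein-precipitated with water/ACN and centrifuged 15,000g for 10 min. A DBS spot was extracted in ACN with I.S. and centrifuged 15,000g for 5 min. Six replicates were run on UHPLC-MS/MS, with relative error versus nominal.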

Autosampler [4] = type: in vitro ADME, human; conditions: DBS, n = 6
How it was run: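 DBS QC samples were made by filling hemaPEN capillaries from a blood drop onto precut disks and drying 1 hour at RT. Each spot (2.74 μL) was extracted in 350 µL ACN plus I.S. (30 ng/mL), vortexed, centrifuged at 15,000g, then shaken 1 hour at RT. Processed extracts were held in the autosampler at 4°C for 24 hours. Six replicates were read by UHPLC-MS/MS in positive MRM mode, with relative error taken against nominal.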

EGFR/T790M = conditions: cited from earlier work
CYP3A4 = conditions: preclinical data; cited from earlier work
Autosampler [5] = type: in vitro ADME, human; conditions: plasma, n = 6
[6] = Bland–Altman comparison of plasma and hemaPEN DBS concentrations; type: in vivo, human; conditions: 15 patients with NSCLC
How it was run: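 Paired trough samples came from each patient: a finger-prick hemaPEN DBS, and venous EDTA blood drawn within 10 min that was spun at 2000g for 10 min, with plasma stored at −80°C. Both matrices were quantified by UHPLC-MS/MS, with AZ7550 calibrated using the labelled [¹³C²H₃] standard. Plasma and DBS values were compared by Bland–Altman analysis, with limits of agreement at ±1.96 SD of the mean difference.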

Long-term stability [7] = type: in vitro ADME, human; conditions: plasma, Long-term (−80 degrees) for 30 d, n = 6
How it was run: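 QC samples were stored at −80°C for 30 days before analysis. Plasma (20 µL) with I.S. (30 ng/mL) was precipitated with 150 µL water and 650 µL ACN, vortexed 5 min and centrifuged at 15,000g for 10 min. A hemaPEN DBS spot was extracted in 350 µL ACN with I.S. and centrifuged at 15,000g for 5 min. There were six replicates, 1 µL was injected for UHPLC-MS/MS MRM, and relative error was calculated versus nominal.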

Freeze–thaw stability [8] = type: in vitro ADME, human; conditions: plasma, 3 F/T cycles, n = 6

SMILES: C=CC(=O)Nc1cc(Nc2nccc(-c3cn(C)c4ccccc34)n2)c(OC)cc1N(C)CCN(C)C [Osimertinib]
- Mean (measured concentration, stability) (Long-term stability [1]; nominal 1 ng/mL (LLOQ)): 1.1
- RE (stability) (Long-term stability [1]; nominal 1 ng/mL (LLOQ)): 10.68%
- Mean (measured concentration, stability) (Long-term stability [1]; nominal 3 ng/mL (LQC)): 2.91
- RE (stability) (Long-term stability [1]; nominal 3 ng/mL (LQC)): 0.14%
- Mean (measured concentration, stability) (Long-term stability [1]; nominal 30 ng/mL (MQC)): 30.08
- RE (stability) (Long-term stability [1]; nominal 30 ng/mL (MQC)): −2.18%
- Mean (measured concentration, stability) (Long-term stability [1]; nominal 270 ng/mL (HQC)): 269.97
- RE (stability) (Long-term stability [1]; nominal 270 ng/mL (HQC)): 0.71%
- Degradation at RT [2]: rapid degradation
- Mean (measured concentration, stability) (Freeze–thaw stability [3]; nominal 1 ng/mL (LLOQ)): 1.06
- RE (stability) (Freeze–thaw stability [3]; nominal 1 ng/mL (LLOQ)): 8.95%
- Mean (measured concentration, stability) (Freeze–thaw stability [3]; nominal 3 ng/mL (LQC)): 3.01
- RE (stability) (Freeze–thaw stability [3]; nominal 3 ng/mL (LQC)): −0.43%
- Mean (measured concentration, stability) (Freeze–thaw stability [3]; nominal 30 ng/mL (MQC)): 29.34
- RE (stability) (Freeze–thaw stability [3]; nominal 30 ng/mL (MQC)): −2.24%
- Mean (measured concentration, stability) (Freeze–thaw stability [3]; nominal 270 ng/mL (HQC)): 271.92
- RE (stability) (Freeze–thaw stability [3]; nominal 270 ng/mL (HQC)): 0.24%
- Mean (measured concentration, stability) (Autosampler [4]; nominal 1 ng/mL (LLOQ)): 1.07
- RE (stability) (Autosampler [4]; nominal 1 ng/mL (LLOQ)): 7.15%
- Mean (measured concentration, stability) (Autosampler [4]; nominal 3 ng/mL (LQC)): 2.96
- RE (stability) (Autosampler [4]; nominal 3 ng/mL (LQC)): −1.11%
- Mean (measured concentration, stability) (Autosampler [4]; nominal 30 ng/mL (MQC)): 29.31
- RE (stability) (Autosampler [4]; nominal 30 ng/mL (MQC)): −2.7%
- Mean (measured concentration, stability) (Autosampler [4]; nominal 270 ng/mL (HQC)): 271.88
- RE (stability) (Autosampler [4]; nominal 270 ng/mL (HQC)): 0.69%
- Greater potency toward mutated EGFR/T790M than wild-type EGFR (EGFR/T790M): 200 ×
- Metabolizing enzyme (CYP3A4): principally metabolized by cytochrome P450 (CYP3A4)
- Mean (measured concentration, stability) (Autosampler [5]; nominal 1 ng/mL (LLOQ)): 1.04
- RE (stability) (Autosampler [5]; nominal 1 ng/mL (LLOQ)): 7.21%
- Mean (measured concentration, stability) (Autosampler [5]; nominal 3 ng/mL (LQC)): 2.96
- RE (stability) (Autosampler [5]; nominal 3 ng/mL (LQC)): −1.01%
- Mean (measured concentration, stability) (Autosampler [5]; nominal 30 ng/mL (MQC)): 29.32
- RE (stability) (Autosampler [5]; nominal 30 ng/mL (MQC)): −2.3%
- Mean (measured concentration, stability) (Autosampler [5]; nominal 270 ng/mL (HQC)): 279.56
- RE (stability) (Autosampler [5]; nominal 270 ng/mL (HQC)): 0.58%
- Mean concentration difference between plasma and hemaPEN DBS (Bland–Altman) [6]: 0.4%
- Mean (measured concentration, stability) (Long-term stability [7]; nominal 1 ng/mL (LLOQ)): 1.15
- RE (stability) (Long-term stability [7]; nominal 1 ng/mL (LLOQ)): 15.47%
- Mean (measured concentration, stability) (Long-term stability [7]; nominal 3 ng/mL (LQC)): 2.91
- RE (stability) (Long-term stability [7]; nominal 3 ng/mL (LQC)): −2.7%
- Mean (measured concentration, stability) (Long-term stability [7]; nominal 30 ng/mL (MQC)): 29.39
- RE (stability) (Long-term stability [7]; nominal 30 ng/mL (MQC)): −2.02%
- Mean (measured concentration, stability) (Long-term stability [7]; nominal 270 ng/mL (HQC)): 270.31
- RE (stability) (Long-term stability [7]; nominal 270 ng/mL (HQC)): 0.11%
- Mean (measured concentration, stability) (Freeze–thaw stability [8]; nominal 1 ng/mL (LLOQ)): 1.14
- RE (stability) (Freeze–thaw stability [8]; nominal 1 ng/mL (LLOQ)): 10.47%
- Mean (measured concentration, stability) (Freeze–thaw stability [8]; nominal 3 ng/mL (LQC)): 3.02
- RE (stability) (Freeze–thaw stability [8]; nominal 3 ng/mL (LQC)): 0.07%
- Mean (measured concentration, stability) (Freeze–thaw stability [8]; nominal 30 ng/mL (MQC)): 28.84
- RE (stability) (Freeze–thaw stability [8]; nominal 30 ng/mL (MQC)): −3.85%
- Mean (measured concentration, stability) (Freeze–thaw stability [8]; nominal 270 ng/mL (HQC)): 269.25
- RE (stability) (Freeze–thaw stability [8]; nominal 270 ng/mL (HQC)): −0.27%
